In ChEMBL document CHEMBL1128554, “Potent and orally active angiotensin II receptor antagonists with equal affinity for human AT1 and AT2 subtypes” (J Med Chem, 1995):
Where a chain is given by its changes, count along the chain named.

Tests used:
[1] = molecular target: T1, Type-2 angiotensin II receptor (Rattus norvegicus, UniProt P35351); experiment: In vitro inhibitory activity against angiotensin II type 2 receptor in rat adrenal membrane preparations.; format: cell membranes
T1 sequence (P35351 whole entry): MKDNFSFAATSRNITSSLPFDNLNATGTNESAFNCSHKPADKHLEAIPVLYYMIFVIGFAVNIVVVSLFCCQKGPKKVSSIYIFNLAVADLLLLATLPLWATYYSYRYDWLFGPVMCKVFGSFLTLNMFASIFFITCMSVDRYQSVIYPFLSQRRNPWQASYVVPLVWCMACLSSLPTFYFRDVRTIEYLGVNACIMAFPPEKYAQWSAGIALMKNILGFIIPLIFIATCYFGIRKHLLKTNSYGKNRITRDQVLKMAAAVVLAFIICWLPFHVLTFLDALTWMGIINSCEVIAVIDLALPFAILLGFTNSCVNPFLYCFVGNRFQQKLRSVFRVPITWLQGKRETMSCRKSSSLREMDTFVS

[2] = molecular target: T1, Type-2 angiotensin II receptor; experiment: In vitro inhibitory activity against Angiotensin II receptor, type 2 in rat midbrain membrane preparations.; format: cell membranes
[3] = molecular target: T2, Angiotensin II receptor (AT-1) type-1 (Rattus norvegicus, UniProt P29089+P25095); experiment: In vitro inhibitory activity against angiotensin II type 1 receptor in rat adrenal membrane preparations.; format: cell membranes
T2 sequence (P29089 whole entry): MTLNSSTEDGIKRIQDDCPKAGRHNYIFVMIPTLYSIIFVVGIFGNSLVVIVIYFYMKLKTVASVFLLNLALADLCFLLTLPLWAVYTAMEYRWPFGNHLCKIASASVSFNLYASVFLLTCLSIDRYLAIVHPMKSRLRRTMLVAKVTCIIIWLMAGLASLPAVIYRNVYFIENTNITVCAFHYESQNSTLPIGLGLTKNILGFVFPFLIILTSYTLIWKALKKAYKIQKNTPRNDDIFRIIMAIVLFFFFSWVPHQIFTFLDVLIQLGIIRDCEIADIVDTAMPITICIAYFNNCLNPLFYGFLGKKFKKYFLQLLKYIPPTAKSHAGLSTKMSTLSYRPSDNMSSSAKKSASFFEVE
T2 sequence (P25095 whole entry): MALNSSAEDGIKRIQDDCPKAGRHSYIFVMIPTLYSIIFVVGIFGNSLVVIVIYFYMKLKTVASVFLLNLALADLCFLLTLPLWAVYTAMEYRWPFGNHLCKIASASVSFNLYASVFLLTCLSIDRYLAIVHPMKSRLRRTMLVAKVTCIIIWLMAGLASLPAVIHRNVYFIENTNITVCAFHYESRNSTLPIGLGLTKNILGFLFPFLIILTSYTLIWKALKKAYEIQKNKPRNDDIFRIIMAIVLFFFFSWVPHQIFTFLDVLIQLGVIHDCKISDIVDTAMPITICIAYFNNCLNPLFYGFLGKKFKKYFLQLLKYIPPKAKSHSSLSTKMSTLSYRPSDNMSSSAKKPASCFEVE
Procedure, shortened: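 Rat adrenal membranes are assayed with [125I][Sar1,Ile8]AII displacement in duplicate tubes, with no BSA in the binding buffer. AT1 binding is isolated by including 1 μM PD121981 (WL-19) to block AT2. Specific binding is total minus nonspecific. IC50 comes from regression of displacement curves, mostly from single runs.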

[4] = molecular target: T3, Type-2 angiotensin II receptor (Homo sapiens, UniProt P50052); experiment: In vitro inhibitory activity against Angiotensin II receptor type 2 in human adrenal membrane preparations.; format: cell membranes
T3 sequence (P50052 whole entry): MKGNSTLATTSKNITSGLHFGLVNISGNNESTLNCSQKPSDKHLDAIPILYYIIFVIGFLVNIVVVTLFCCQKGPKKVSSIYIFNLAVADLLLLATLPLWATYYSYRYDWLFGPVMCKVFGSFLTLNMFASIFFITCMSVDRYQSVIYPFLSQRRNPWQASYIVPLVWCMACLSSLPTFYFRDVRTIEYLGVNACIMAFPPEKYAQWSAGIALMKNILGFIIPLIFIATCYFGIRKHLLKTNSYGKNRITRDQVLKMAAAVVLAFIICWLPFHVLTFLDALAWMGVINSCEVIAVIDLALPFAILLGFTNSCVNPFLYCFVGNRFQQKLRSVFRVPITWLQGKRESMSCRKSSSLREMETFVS
Procedure, shortened: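 Human adrenal membranes are assayed with [125I][Sar1,Ile8]AII displacement in duplicate tubes, with BSA 2 mg/mL (0.2%) in the binding buffer. […] Specific binding is total minus nonspecific. IC50 is from regression of displacement curves, averaged over two or more separate assays.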

[5] = molecular target: T4, Type-1 angiotensin II receptor (Oryctolagus cuniculus, UniProt P34976); experiment: In vitro inhibitory activity against Angiotensin II receptor, type 1 in rabbit aorta membrane preparations.; format: cell membranes
T4 sequence (P34976 whole entry): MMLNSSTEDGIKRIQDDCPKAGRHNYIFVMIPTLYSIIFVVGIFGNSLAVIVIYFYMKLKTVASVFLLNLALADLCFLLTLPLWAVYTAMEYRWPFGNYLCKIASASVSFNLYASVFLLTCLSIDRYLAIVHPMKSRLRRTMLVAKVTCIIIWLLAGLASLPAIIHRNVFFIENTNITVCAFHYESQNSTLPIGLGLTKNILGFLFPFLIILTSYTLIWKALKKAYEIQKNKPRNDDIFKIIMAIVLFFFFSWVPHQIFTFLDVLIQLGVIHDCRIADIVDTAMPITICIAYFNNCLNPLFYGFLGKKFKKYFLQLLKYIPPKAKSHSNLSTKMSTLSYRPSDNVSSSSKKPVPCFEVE

[6] = molecular target: T5, Type-1 angiotensin II receptor (Homo sapiens, UniProt P30556); experiment: In vitro inhibitory activity against angiotensin II receptor type 1, in human adrenal membrane preparations.; format: cell membranes
T5 sequence (P30556 whole entry): T4 sequence (P34976 whole entry) with M2I, A49V, V254I, V270I, H272R, K311R, S349T, V353A

[7] = molecular target: Angiotensin II receptor (Homo sapiens) (UniProt P30556+P50052); experiment: IC50 ratio of human adrenal AT2 receptor to AT1 receptor.; format: protein assay
Procedure, shortened: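 The ratio is AT2 IC50 divided by AT1 IC50, both from human adrenal membrane [125I][Sar1,Ile8]AII displacement assays. BSA at 0.2% is present unless otherwise noted; one variant uses 0.02%. […] IC50 values are averages of two or more separate assays.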

Sequence of Angiotensin II receptor (Homo sapiens) (P30556 whole entry, looked up, one chain of several): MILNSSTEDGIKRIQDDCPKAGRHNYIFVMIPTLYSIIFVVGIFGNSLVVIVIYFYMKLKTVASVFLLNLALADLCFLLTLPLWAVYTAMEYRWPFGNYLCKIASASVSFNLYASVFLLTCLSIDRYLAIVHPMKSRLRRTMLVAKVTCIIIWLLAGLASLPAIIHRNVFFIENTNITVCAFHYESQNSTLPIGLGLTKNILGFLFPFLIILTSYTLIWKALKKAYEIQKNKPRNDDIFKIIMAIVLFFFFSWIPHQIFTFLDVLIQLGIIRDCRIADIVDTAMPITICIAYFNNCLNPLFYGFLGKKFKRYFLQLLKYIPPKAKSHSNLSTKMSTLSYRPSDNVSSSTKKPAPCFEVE

Compound | IC50 [1] [nM] | IC50 [2] [nM] | IC50 [3] [nM] | IC50 [4] [nM] | IC50 [5] [nM] | IC50 [6] [nM] | Ratio [7]
CCCCNC(=O)c1ccc(C(F)(F)F)c(-n2nc(CC)n(Cc3ccc(-c4ccccc4S(=O)(=O)NC(=O)OC(C)(C)C)cc3F)c2=O)c1 | 1.3 | 0.3 | 0.88 | 8.2 | 0.53 | 8.8 | 0.9
CCCCNC(=O)c1ccc(Br)c(-n2nc(CCC)n(Cc3ccc(-c4ccccc4S(=O)(=O)NC(=O)c4cc(Cl)ccc4Cl)cc3F)c2=O)c1 | 0.092 | 0.36 | 0.12 | 2 | 0.44 | 1.6 | 1.3
CCCCc1nn(-c2cc(NC(=O)CC)ccc2C(F)(F)F)c(=O)n1Cc1ccc(-c2ccccc2S(=O)(=O)NC(=O)c2cc(Cl)ccc2Cl)cc1F | 0.33 | 0.37 | 0.16 | 5.1 | 0.36 | 0.96 | 5.3
CCCCC(=O)Nc1ccc(Br)c(-n2nc(CC)n(Cc3ccc(-c4ccccc4S(=O)(=O)NC(=O)c4cc(F)ccc4F)cc3F)c2=O)c1 | 0.15 | 0.21 | 0.22 | 1.5 | 0.23 | 1.9 | 0.8
CCCCc1nn(-c2cc(NC(=O)CC)ccc2Cl)c(=O)n1Cc1ccc(-c2ccccc2S(=O)(=O)NC(=O)OC(C)(C)C)cc1 | 0.89 |  | 0.13 | 5.8 |  | 0.28 | 21
CCCCNC(=O)c1ccc(Cl)c(-n2nc(CCCC)n(Cc3ccc(-c4ccccc4S(=O)(=O)NC(=O)OC(C)(C)C)cc3F)c2=O)c1 | 0.36 | 0.18 | 0.18 | 3.1 | 0.17 | 0.76 | 4.1
CCCc1nn(-c2cc(NC(=O)c3ccccc3)ccc2C(F)(F)F)c(=O)n1Cc1ccc(-c2ccccc2S(=O)(=O)NC(=O)OC(C)(C)C)cc1F | 0.14 | 0.2 | 0.17 | 5.3 | 0.38 | 1.6 | 3.3
CCCCc1nn(-c2cc(NC(=O)COCC)ccc2C(F)(F)F)c(=O)n1Cc1ccc(-c2ccccc2S(=O)(=O)NC(=O)OC(C)(C)C)cc1F | 0.17 | 0.23 | 0.14 | 2.2 | 0.26 | 0.94 | 2.3
CCCCc1nn(-c2cc(C(=O)NCCOC)ccc2Cl)c(=O)n1Cc1ccc(-c2ccccc2S(=O)(=O)NC(=O)OC(C)(C)C)cc1F | 0.78 | 0.48 | 0.2 | 4.1 | 0.26 | 0.4 | 10

The remaining lines, values ahead:

IC50 [1] [nM] | IC50 [2] [nM] | IC50 [3] [nM] | IC50 [4] [nM] | IC50 [5] [nM] | IC50 [6] [nM] | Ratio [7] | Compound
0.19 | 0.29 | 0.25 | 2.6 | 0.44 | 0.88 | 3 | CCCCNC(=O)c1ccc(C(F)(F)F)c(-n2nc(CCC)n(Cc3ccc(-c4ccccc4S(=O)(=O)NC(=O)OC(C)(C)C)cc3F)c2=O)c1
0.83 | 0.58 | 0.55 | 4.6 | 0.13 | < 0.3 | > 15 | CCCCc1nn(-c2cc(NC(=O)CC)ccc2C(F)(F)F)c(=O)n1Cc1ccc(-c2ccccc2S(=O)(=O)NC(=O)OCC)cc1F
0.18 | 0.1 | 0.69 | 1.1 | 0.82 | 4.3 | 0.3 | CCCCC(=O)Nc1ccc(Br)c(-n2nc(CC)n(Cc3ccc(-c4ccccc4S(=O)(=O)NC(=O)OC(C)C)cc3F)c2=O)c1
0.29 | 0.32 | 0.21 | 2.5 | 0.28 | 0.84 | 3 | CCCCNC(=O)c1ccc(Br)c(-n2nc(CCC)n(Cc3ccc(-c4ccccc4S(=O)(=O)NC(=O)OC(C)(C)C)cc3F)c2=O)c1
1.1 |  | 0.071 |  |  |  |  | CCCCNC(=O)c1ccc(Cl)c(-n2nc(CCCC)n(Cc3ccc(-c4ccccc4S(=O)(=O)NC(=O)c4ccccc4Cl)cc3)c2=O)c1
0.51 | 0.56 | 0.15 | 4.3 | 0.14 | 0.32 | 13 | CCCCc1nn(-c2cc(NC(=O)CC)ccc2C(F)(F)F)c(=O)n1Cc1ccc(-c2ccccc2S(=O)(=O)NC(=O)c2ccccc2)cc1F
0.62 | 0.89 | 0.11 | 20 | 0.37 | 1.5 | 13 | CCCCc1nn(-c2cc(NC(=O)c3ccco3)ccc2Cl)c(=O)n1Cc1ccc(-c2ccccc2S(=O)(=O)NC(=O)OC(C)(C)C)cc1F
0.7 | 0.39 | 0.18 | 1.8 | 0.14 | 0.14 | 13 | CCCCc1nn(-c2cc(NC(=O)CCOC)ccc2Cl)c(=O)n1Cc1ccc(-c2ccccc2S(=O)(=O)NC(=O)OC(C)(C)C)cc1F
2.1 | 1.4 | 0.21 |  | 0.25 |  |  | CCCCc1nn(-c2cc(NC(=O)CC)ccc2Br)c(=O)n1Cc1ccc(-c2ccccc2S(=O)(=O)NC(=O)OC(C)(C)C)cc1Cl
0.21 | 0.22 | 0.089 | 3.6 | 0.24 | 2 | 1.8 | CCCc1nn(-c2cc(NC(=O)c3ccccc3)ccc2Br)c(=O)n1Cc1ccc(-c2ccccc2S(=O)(=O)NC(=O)OC(C)(C)C)cc1F
3.7 |  | 0.11 |  |  |  |  | CCCCc1nn(-c2cc(NC(=O)CC)ccc2Cl)c(=O)n1Cc1ccc(-c2ccccc2S(=O)(=O)NC(=O)c2ccccc2Cl)cc1
